Source: ChEMBL document CHEMBL4725448, “Substituted Azabicyclo[2.2.1]heptanes as Selective Orexin-1 Antagonists: Discovery of JNJ-54717793” (ACS Med Chem Lett, 2020)
≈ marks a conversion by molar mass, not a printed value.

Tests used:
[1] = Cmax in rat assessed as NOAEL at 200 mg/kg/day, po administered as repeated dose for 13 days; type: ADME, organism-based; set-up: route oral, time 13 day, dose 200 mg/kg/day; settings: in vivo
[2] = Dissociation constant, pKa of the compound; type: physicochemical
[3] = Lipophilicity, logD of the compound at pH 7.4; type: physicochemical; settings: buffer
[4] = Stability in human liver microsomes assessed as extraction ratio; type: ADME, Microsome; settings: read-out: ERH
In short: (§1)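 Metabolic stability in human or rat liver microsomes, expressed as extraction ratios.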

[5] = target: T1, Orexin/Hypocretin receptor type 1 (Homo sapiens, UniProt O43613); assay: Binding affinity to human […]
T1 sequence (O43613 whole entry): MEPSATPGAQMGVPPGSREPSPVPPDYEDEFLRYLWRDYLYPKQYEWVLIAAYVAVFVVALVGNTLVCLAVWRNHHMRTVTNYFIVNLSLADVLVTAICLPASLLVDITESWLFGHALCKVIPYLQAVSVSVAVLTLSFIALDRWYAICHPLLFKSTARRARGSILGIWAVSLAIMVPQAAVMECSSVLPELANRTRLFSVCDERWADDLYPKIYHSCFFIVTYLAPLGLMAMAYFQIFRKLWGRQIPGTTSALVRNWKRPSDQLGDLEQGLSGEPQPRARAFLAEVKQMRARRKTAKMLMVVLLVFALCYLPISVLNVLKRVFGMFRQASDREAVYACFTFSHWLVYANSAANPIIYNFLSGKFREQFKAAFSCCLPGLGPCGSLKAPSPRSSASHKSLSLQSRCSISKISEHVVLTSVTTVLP

[6] = Stability in rat liver microsomes assessed as extraction ratio; type: ADME, Microsome; settings: read-out: ERH; in short: as §1
[7] = Ex vivo receptor occupancy at OX1R in Sprague-Dawley rat brain tenia tecta using [3H]SB-674042 labelling at 30 mg/kg, po measured after 0.5 hrs by autoradiography; type: functional
In short: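 Ex vivo OX1R binding autoradiography in rat tenia tecta after a 30 mg/kg po dose; percent occupancy read at 0.5 and 2 h.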

[8] = Ex vivo receptor occupancy at OX1R in Sprague-Dawley rat brain tenia tecta using [3H]SB-674042 labelling at 10 mg/kg, po measured after 0.5 hrs by autoradiography; type: functional
In short: (§2)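 Rats received a single oral dose, and OX1R occupancy was measured by ex vivo binding autoradiography in brain tenia tecta sections at 0.5, 2 and 6 h after dosing. Occupancy is expressed as percent. Brain and plasma drug levels (ng/mL) were also sampled at the 0.5 h time point.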

[9] = Ex vivo receptor occupancy at OX1R in Sprague-Dawley rat brain tenia tecta using [3H]SB-674042 labelling at 10 mg/kg, po measured after 2 hrs by autoradiography; type: functional; in short: as §2
[10] = Ex vivo receptor occupancy at OX1R in Sprague-Dawley rat brain tenia tecta using [3H]SB-674042 labelling at 10 mg/kg, po measured after 6 hrs by autoradiography; type: functional; in short: as §2
[11] = Drug concentration in Sprague-Dawley rat brain at 30 mg/kg, po after 0.5 hrs by LC-MS/MS analysis; type: ADME, organism-based; settings: read-out: Ct
In short: (§3)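 Brain and plasma levels (ng/mL) sampled 0.5 h after oral dosing at 10 or 30 mg/kg, alongside the ex vivo tenia tecta occupancy study.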

[12] = Drug concentration in Sprague-Dawley rat plasma at 30 mg/kg, po after 0.5 hrs by LC-MS/MS analysis; type: ADME, organism-based; in short: as §3
[13] = Stability in dog liver microsomes assessed as extraction ratio; type: ADME, Canis lupus familiaris, Microsome; settings: read-out: ERH
[14] = Stability in mouse liver microsomes assessed as extraction ratio; type: ADME, Microsome; settings: read-out: ERH
[15] = Protein binding in human plasma assessed as free fraction; type: ADME, cell-free
[16] = Protein binding in rat plasma assessed as free fraction; type: ADME, cell-free
[17] = Protein binding in dog plasma assessed as free fraction; type: ADME, cell-free, Canis lupus familiaris
[18] = Protein binding in rat brain assessed as free fraction; type: ADME, tissue-based
[19] = Permeability across apical to basolateral side in MDCK cells; type: ADME, cell-based, Canis lupus familiaris; settings: dog
[20] = Ex vivo receptor occupancy at OX1R in po dosed rat tenia tecta after 60 mins; type: functional, organism-based; settings: 1 h
[21] = Oral bioavailability in mouse at 5 mg/kg; type: ADME, organism-based; settings: in vivo
[22] = Oral bioavailability in rat at 5 mg/kg; type: ADME, organism-based; settings: in vivo
[23] = Cmax in rat assessed as NOAEL at 250 mg/kg, po administered as repeated dose for 5 days; type: ADME, organism-based; set-up: route oral, dose 250 mg/kg, time 5 day; settings: in vivo
[24] = Clearance in rat at 1 mg/kg, iv and 5 mg/kg, po; type: ADME, organism-based; settings: in vivo
[25] = Clearance in dog at 0.5 mg/kg, iv and […], po; type: ADME, organism-based, Canis lupus familiaris; settings: in vivo, dose 2.5 mg/kg
[26] = Cmax in mouse at 1 mg/kg, iv and 5 mg/kg, po; type: ADME, organism-based; set-up: dose 5 mg/kg; settings: in vivo
[27] = Volume of distribution at steady state in mouse at 1 mg/kg, iv and 5 mg/kg, po; type: ADME, organism-based; settings: in vivo, read-out: Vdss
[28] = Volume of distribution at steady state in rat at 1 mg/kg, iv and 5 mg/kg, po; type: ADME, organism-based; settings: in vivo, read-out: Vdss
[29] = Volume of distribution at steady state in dog at 0.5 mg/kg, iv and […], po; type: ADME, organism-based, Canis lupus familiaris; settings: in vivo, dose 2.5 mg/kg, read-out: Vdss
[30] = Clearance in primate; type: ADME; settings: primates
[31] = Cmax in primate; type: ADME; settings: primates
[32] = AUC (0 to 24 hrs) in mouse assessed as NOAEL at 200 mg/kg/day, po administered as repeated dose for 13 days; type: ADME, organism-based; set-up: route oral, dose 200 mg/kg/day, time 13 day; settings: in vivo
[33] = AUC in rat assessed as NOAEL at 250 mg/kg, po administered as repeated dose for 5 days; type: ADME, organism-based; set-up: time 5 day, dose 250 mg/kg; settings: in vivo
[34] = AUC in human at 50 mg/day; type: ADME; set-up: dose 50 mg
[35] = Cmax in rat assessed as NOAEL at 200 mg/kg/day, po administered as repeated dose for 6 days; type: ADME, organism-based; set-up: route oral, dose 200 mg/kg/day, time 6 day; settings: in vivo
[36] = […] clearance in mouse at 1 mg/kg, iv and 5 mg/kg, po; type: ADME, organism-based; settings: in vivo
[37] = […] clearance in dog at 0.5 mg/kg, iv and […], po; type: ADME, organism-based, Canis lupus familiaris; settings: in vivo, dose 2.5 mg/kg
[38] = […] clearance in nonhuman primate; type: ADME; settings: primates
[39] = Cmax in rat assessed as NOAEL at 200 mg/kg/day, po measured after immediately administered; type: ADME, organism-based; set-up: route oral, dose 200 mg/kg/day, time 13 day; settings: in vivo
[40] = AUC (0 to 24 hrs) in rat assessed as NOAEL at 200 mg/kg/day, po measured after immediately administered; type: ADME, organism-based; set-up: route oral, time 13 day, dose 200 mg/kg/day; settings: in vivo
[41] = AUC (0 to 24 hrs) in mouse assessed as NOAEL at 200 mg/kg/day, po measured after immediately administered; type: ADME, organism-based; set-up: route oral, dose 200 mg/kg/day, time 13 day; settings: in vivo

## O=C(c1cccc(F)c1-c1ncccn1)N1[C@@H]2CC[C@H]1[C@H](Nc1cnc(C(F)(F)F)cn1)C2
[1]
  Cmax: 6980 ng/mL
[2]
  pKa: < 2
[3]
  logD: 2.18
[4]
  hepatic extraction ratio: < 0.3
[5]
  Ki: 16 nM
[6]
  hepatic extraction ratio: 0.31
[7]
  Activity: 100%
[8]
  Activity: 70%
[9]
  Activity: 41%
[10]
  Activity: 17%
[11]
  concentration at 0.5 h: 687 ng/mL
[12]
  concentration at 0.5 h: 4960 ng/mL
[13]
  hepatic extraction ratio: < 0.3
[14]
  hepatic extraction ratio: 0.4
[15]
  fraction unbound: 0.2
[16]
  fraction unbound: 0.23
[17]
  fraction unbound: 0.21
[18]
  fraction unbound: 0.09
[19]
  Papp A→B: 1.95 ×10⁻⁶ cm/s
[20]
  EC50: 0.085 µg/mL (≈ 0.185 µM)
[20]; po, time 60 min
  ED50: 1.3 mg/kg
[21]
  bioavailability: 58%
[22]
  bioavailability: 119%
[23]
  Cmax: 15000 ng/mL
[24]
  clearance: 17 mL/min/kg
[25]
  clearance: 0.9 mL/min/kg
[26]
  Cmax: 1500 ng/mL
[27]
  Vd: 1.1 L/kg
[28]
  Vd: 1.4 L/kg
[29]
  Vd: 0.6 L/kg
[30]
  clearance: 14 mL/min/kg
[31]
  Cmax: 349 ng/mL
[32]
  AUC at 312 h: 84.1 µg·h/mL
[33]
  AUC at 120 h: 101 µg·h/mL
[34]
  AUC: 6.87 µg·h/mL
[35]
  Cmax: 8800 ng/mL
[36]
  clearance: 29 mL/min/kg
[37]
  clearance: 4.8 mL/min/kg
[38]
  CLint scaled: 13 mL/min/kg
[39]
  Cmax: 30900 ng/mL
[40]
  AUC at 312 h: 386 µg·h/mL
[41]
  AUC at 312 h: 225 µg·h/mL
